# Source: ChEMBL document CHEMBL1955737, “Diarylpyrimidine-dihydrobenzyloxopyrimidine hybrids: new, wide-spectrum anti-HIV-1 agents active at (sub)-nanomolar level” (J Med Chem, 2011)
# Key:
# [1] = tested on: Human immunodeficiency virus 1; assay: Antiviral activity against HIV 1 harboring reverse transcriptase K103N mutant infected in human MT4 cells assessed as inhibition of virus-induced cytopathic effect after 5 days by MTT assay; format: functional, organism-based; details: Human immunodeficiency virus 1, MT4, 120 h
# [2] = tested on: Human immunodeficiency virus 1; assay: Ratio of ID50 for HIV 1 reverse transcriptase K103N mutant to ID50 for wild type HIV 1 NL4-3 reverse transcriptase
# Outline: (§1)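 Recombinant HIV-1 RT (wild type or K103N, L100I, Y181I or Y188L), purified to >95%, at 2-4 nM. RNA-dependent DNA polymerase assay with 0.5 μg poly(rA)/oligo(dT) 10:1 (0.3 μM 3'-OH ends) and 10 μM [3H]dTTP in 8% final DMSO. Initial velocities were taken from aliquots sampled every 2 min. […] The ratio is mutant ID50 over wild-type ID50. Means of at least three experiments.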
# [3] = target: Human immunodeficiency virus type 1 reverse transcriptase (Human immunodeficiency virus 1) (UniProt Q72547)
# [4] = tested on: Human immunodeficiency virus type 1 reverse transcriptase (Human immunodeficiency virus 1), Q72547 [L100I]
# [5] = tested on: Human immunodeficiency virus 1; assay: Antiviral activity against HIV 1 harboring reverse transcriptase Y188L mutant infected in human MT4 cells assessed as inhibition of virus-induced cytopathic effect after 5 days by MTT assay; format: functional, organism-based; details: Human immunodeficiency virus 1, MT4, 120 h
# [6] = tested on: Human immunodeficiency virus 1; assay: Ratio of ID50 for HIV 1 reverse transcriptase L100I mutant to ID50 for wild type HIV 1 NL4-3 reverse transcriptase; outline: as §1
# [7] = tested on: Human immunodeficiency virus 1; assay: Resistance ratio of EC50 for HIV 1 harboring reverse transcriptase K103N mutant infected in human MT4 cells to EC50 for wild type HIV 1 NL4-3 infected in human MT4 cells; format: functional
# Outline: (§2)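 Fold change is the EC50 against the mutant strain (K103N, Y181C, Y188L or IRLL98) divided by the EC50 against wild-type NL4-3. Both EC50s come from MT-4 cells infected in the presence of a range of drug concentrations, with MTT viability read at day 5. Values are means of at least two experiments.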
# [8] = tested on: Human immunodeficiency virus 1; assay: Antiviral activity against wild type HIV 1 NL4-3 infected in human MT4 cells assessed as inhibition of virus-induced cytopathic effect after 5 days by MTT assay; format: functional, organism-based; details: Human immunodeficiency virus 1, NL4-3, MT4, 120 h
# [9] = tested on: Human immunodeficiency virus 1; assay: Antiviral activity against HIV 1 harboring reverse transcriptase Y181C mutant infected in human MT4 cells assessed as inhibition of virus-induced cytopathic effect after 5 days by MTT assay; format: functional, organism-based; details: Human immunodeficiency virus 1, MT4, 120 h
# Outline: (§3)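 MT-4 cells (NIH AIDS Reagent Program) infected with the mutant HIV-1 strain in the presence of a range of drug concentrations. Mutant strains were from the MRC Centralised Facility for AIDS Reagents; IRLL98 carries K101Q, Y181C and G190A. Viable cells were counted by MTT colorimetry at day 5 post-infection. […] Values are means of at least two experiments.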
# [10] = tested on: Human immunodeficiency virus 1; assay: Ratio of ID50 for HIV 1 reverse transcriptase Y188L mutant to ID50 for wild type HIV 1 NL4-3 reverse transcriptase; outline: as §1
# [11] = Selectivity index, ratio of CC50 for human MT4 cells to EC50 for HIV 1 NL4-3; format: toxicity, cell-based; details: read-out: Ratio CC50/EC50
# Outline: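 CC50 from mock-infected MT-4 cells and EC50 against HIV-1 NL4-3 in infected MT-4 cells, both by day-5 MTT viability read-out; index computed as CC50/EC50(NL4-3); means of at least two experiments.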
# [12] = tested on: Human immunodeficiency virus type 1 reverse transcriptase (Human immunodeficiency virus 1), Q72547 [Y181I]
# [13] = tested on: Human immunodeficiency virus 1; assay: Ratio of ID50 for HIV 1 reverse transcriptase Y181I mutant to ID50 for wild type HIV 1 NL4-3 reverse transcriptase; outline: as §1
# [14] = tested on: Human immunodeficiency virus 1; assay: Resistance ratio of EC50 for HIV 1 harboring reverse transcriptase Y188L mutant infected in human MT4 cells to EC50 for wild type HIV 1 NL4-3 infected in human MT4 cells; format: functional; outline: as §2
# [15] = tested on: Human immunodeficiency virus 1; assay: Resistance ratio of EC50 for HIV 1 harboring reverse transcriptase Y181C mutant infected in human MT4 cells to EC50 for wild type HIV 1 NL4-3 infected in human MT4 cells; format: functional; outline: as §2
# [16] = tested on: Human immunodeficiency virus type 1 reverse transcriptase (Human immunodeficiency virus 1), Q72547 [K103N]
# [17] = Cytotoxicity against human MT4 cells assessed as cell viability by MTT assay; format: cell-based
# [18] = Ratio of TMC120 CC50 to compound CC50 for human MT4 cells; format: ADME, cell-based
# [19] = tested on: Human immunodeficiency virus 1; assay: Ratio of efavirenz EC50 to compound EC50 for wild type HIV 1 NL4-3 infected in human MT4 cells; format: functional
# MT4 = assay: Ratio of MC1220 CC50 to compound CC50 for human MT4 cells; format: ADME, cell-based
# [20] = tested on: Human immunodeficiency virus 1; assay: Antiviral activity against multidrug-resistant HIV 1 IRLL98 harboring reverse transcriptase K101Q/Y181C/G190a mutant infected in human MT4 cells assessed as virus-induced cytopathic effect after 5 days by MTT assay; format: functional, organism-based; details: Human immunodeficiency virus 1, IRLL98, MT4, 120 h; outline: as §3
Structure (SMILES),EC50 [1],Ratio [2],ID50 [3],ID50 [4],EC50 [5],Ratio [6],Ratio EC50 [7],EC50 [8],EC50 [9],Ratio [10],selectivity ratio [11],ID50 [12],Ratio [13],Ratio EC50 [14],Ratio EC50 [15],ID50 [16],CC50 [17],further results
CC(c1ccnc(Nc2ccc(C#N)cc2)n1)c1c(F)cccc1F (stereo not given),27.3 nM,28,9 nM,664 nM,100 nM,74,55,0.5 nM,44.3 nM,85,75000,5910 nM,656,200,89,248 nM,37500 nM,
Cc1c(C(C)c2c(F)cccc2F)nc(Nc2ccc(C#N)cc2)[nH]c1=O (stereo not given),61.1 nM,312,0.4 nM,1000 nM,230 nM,2500,21,2.9 nM,45.6 nM,172,367,1400 nM,3500,79,16,125 nM,1060 nM,
N#Cc1ccc(Nc2nc(Cc3c(F)cccc3F)cc(=O)[nH]2)cc1,290 nM,3250,0.8 nM,1600 nM,> 2500 nM,2000,0.8,344 nM,344 nM,1550,> 7.3,56000 nM,70000,,1,2600 nM,> 2500 nM,
Cc1cnc(Nc2ccc(C#N)cc2)nc1C(C)c1c(F)cccc1F (stereo not given),51.9 nM,22,6.9 nM,128 nM,31.4 nM,19,86,0.6 nM,42.5 nM,43,119000,5000 nM,725,52,71,154 nM,71400 nM,
CC(c1cc(N)nc(Nc2ccc(C#N)cc2)n1)c1c(F)cccc1F (stereo not given),8.2 nM,10,11 nM,765 nM,66.6 nM,69,27,0.3 nM,44.7 nM,147,154000,11100 nM,1010,222,149,109 nM,46100 nM,selectivity ratio [18]: > 10; Ratio EC50 [19]: >10; Ratio (MT4): 2.5
Cc1c(N)nc(Nc2ccc(C#N)cc2)nc1Cc1c(F)cccc1F,8.2 nM,8,11 nM,603 nM,151 nM,55,41,0.2 nM,70.3 nM,315,230000,22100 nM,2010,756,352,90 nM,45900 nM,selectivity ratio [18]: > 10; Ratio EC50 [19]: >10; Ratio (MT4): 2.5
N#Cc1ccc(Nc2nccc(Cc3c(F)cccc3F)n2)cc1,68.2 nM,83,6 nM,671 nM,225 nM,112,136,0.5 nM,60.2 nM,306,> 155000,7470 nM,1250,450,120,500 nM,> 77600 nM,
Cc1c(C(C)c2c(F)cccc2F)nc(N(C)C)[nH]c1=O (stereo not given),,5,100 nM,1000 nM,,10,,,,5,,4000 nM,40,,,500 nM,> 17000 nM,EC50 [20]: 205 nM
N#Cc1ccc(Nc2nc(Cl)cc(Cc3c(F)cccc3F)n2)cc1,171 nM,74,59 nM,,1400 nM,,13,13.4 nM,561 nM,,> 209,> 80000 nM,,105,42,4360 nM,> 2800 nM,
CC(c1cc(=O)[nH]c(Nc2ccc(C#N)cc2)n1)c1c(F)cccc1F (stereo not given),56.8 nM,12,28 nM,,653 nM,,6,9.1 nM,88 nM,149,> 312,12300 nM,438,72,10,347 nM,> 2840 nM,
Cc1ccnc2c1NC(=O)c1cccnc1N2C1CC1 [NEVIRAPINE],6120 nM,,,,> 7510 nM,,,,> 7510 nM,,,35000 nM,,,,,7510 nM,EC50 [20]: > 18800 nM
Cc1c(Cc2c(F)cccc2F)nc(Nc2ccc(C#N)cc2)[nH]c1=O,1390 nM,107,200 nM,,> 2840 nM,,6,244 nM,> 2840 nM,,> 11.6,> 80000 nM,,,,21400 nM,> 2840 nM,
O=C1Nc2ccc(Cl)cc2[C@@](C#CC2CC2)(C(F)(F)F)O1 [EFAVIRENZ],343 nM,,,,,,,3.17 nM,10.1 nM,,,,,,,,3170 nM,EC50 [20]: 634 nM
CC(c1cc(Cl)nc(Nc2ccc(C#N)cc2)n1)c1c(F)cccc1F (stereo not given),51.2 nM,24,12 nM,,836 nM,,34,1.5 nM,154 nM,237,> 1800,28600 nM,2380,557,102,286 nM,> 2700 nM,
Cc1cc(C)c(Nc2ccnc(Nc3ccc(C#N)cc3)n2)c(C)c1 [DAPIVIRINE],1.2 nM,,7 nM,,,,,0.03 nM,1.2 nM,,,> 1000 nM,,,,100 nM,3040 nM,EC50 [20]: 0.3 nM
Cc1c(Cl)nc(Nc2ccc(C#N)cc2)nc1Cc1c(F)cccc1F,739 nM,26,17 nM,,> 2700 nM,,23,21.6 nM,2540 nM,371,> 125,> 40000 nM,,,80,445 nM,> 2700 nM,
Cc1cnc(Nc2ccc(C#N)cc2)nc1Cc1c(F)cccc1F,88.3 nM,29,9 nM,2960 nM,1020 nM,329,27,3.3 nM,358 nM,,> 22500,> 80000 nM,,308,108,262 nM,> 74300 nM,
